Data from ChEMBL document CHEMBL1127652, “An enantiospecific synthesis of the human cytomegalovirus antiviral agent [(R)-3-((2-amino-1,6-dihydro-6-oxo-9H-purin-9-yl)methoxy)-4- hydroxybutyl]phosphonic acid” (J Med Chem, 1994).

How the values were obtained:
[1] = In vitro toxicity against burst forming unit erythroid (BFU-E); details: human, burst forming unit erythroid (BFU-E) progenitor cells
MRC5 = assay: In vitro antiviral activity against Human cytomegalovirus (HCMV)strain AD169 in MRC-5 lung fibroblasts using a DNA-hybridization assay; type: functional, cell-based
Summary of the method: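 HCMV strain AD169 grown in MRC-5 human lung fibroblasts; viral DNA read out by DNA hybridization. Each drug concentration tested in triplicate. IC50 derived by probit linear regression, and reported values span 7 to 12 independent experiments with standard errors.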

[2] = In vitro toxicity against colony forming unit granulocyte macrophage (CFU-GM); type: cell-based; details: human
CCRF-CEM = assay: The compound is evaluated for toxicity in CEM cells; type: cell-based; details: Homo sapiens
IM-9 = assay: The compound is evaluated for toxicity in IM-9 cells; type: cell-based; details: Homo sapiens
MOLT-4 = assay: The compound is evaluated for toxicity in MOLT-4 cells; type: cell-based; details: Homo sapiens

Row | Compound | IC50 [1] | IC50 (MRC5) | IC50 [2] | IC50 (CCRF-CEM) | IC50 (IM-9) | IC50 (MOLT-4)
1 | Nc1nc2c(ncn2COC(CO)CO)c(=O)[nH]1 [GANCICLOVIR] | 29 µM | 1.7 µM | 19 µM | – | – | –
2 | CCOP(=O)(O)CC[C@H](CO)OCn1cnc2c(O)nc(N)nc21 | – | 6.8 µM | – | – | – | –
3 | Nc1nc2c(ncn2CO[C@@H](CO)CCP(=O)(O)O)c(=O)[nH]1 | 126 µM | 1.7 µM | 96 µM | > 100 µM | > 100 µM | > 100 µM
4 | Nc1nc(O)c2ncn(COC(CO)CCP(=O)(O)O)c2n1 (stereo not drawn) | 200 µM | 5.6 µM | 280 µM | – | – | –
